Activity calls are given as the source filed them.
Experiments:
THP-1 = test: Antiinflammatory activity in LPS-induced human THP-1 cells assessed as inhibition of LPS-induced TNF-alpha transcription preincubated for 0.5 hrs followed by LPS stimulation for 6 hrs by RT-qPCR method; format: functional, cell-based; conditions: dose 5-10 µM, time 6.5 hrs
Outline: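 J774A.1 or THP-1 cells pretreated 0.5 h at 10 or 5 μM, then LPS 0.5 μg/mL for 6 h. TRIzol RNA; IL-6, TNF-α and IL-1β transcripts by RT-qPCR, normalized to β-actin and control; 3 independent experiments, mean ± SEM.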

Mus musculus [1] = test: Protection against LPS-induced C57/BL6 mouse acute lung injury model assessed as reduction in number of total cells in BALF at 20 mg/kg via oral gavage preincubated for 30 mins followed by LPS stimulation for 6 hrs; format: functional, organism-based; conditions: time 6.5 hrs
Outline: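 Mice dosed 20 mg/kg by gavage (dexamethasone 20 mg/kg comparator), intratracheal LPS 5 mg/kg 30 min later, killed at 6 h. Right upper lobe fixed in paraformaldehyde, H&E; lung wet/dry ratio; BALF protein, total cells and neutrophils counted; n = 5 mice per group, mean ± SEM.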

Mus musculus [2] = test: Protection against LPS-induced sepsis in C57/BL6 mouse model assessed as reduction in weight loss at 20 mg/kg, po preincubated with compound followed by LPS stimulation for 1 hr and measured every 24 hrs by 6 days; format: functional, organism-based; conditions: time 6.0 day
Outline: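 Sepsis model in C57BL/6 mice, n = 12 per group: oral 20 mg/kg, then intraperitoneal LPS 20 mg/kg 1 h later; saline control. Survival checked every 12 h and body weight every 24 h for 6 days.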

Mus musculus [3] = test: Protection against LPS-induced sepsis in C57/BL6 mouse model assessed as reduction in periarterial lymphatic sheath thickening at 20 mg/kg, po preincubated with compound followed by LPS stimulation for 1 hr by H and E staining based analysis; format: functional, organism-based
Outline: (§1)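 Mice given 20 mg/kg orally, then intraperitoneal LPS 20 mg/kg 1 h later; n = 12 per group. Kidney, liver, heart and spleen weighed; spleen sections H&E-stained for histology.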

Mus musculus [4] = test: Protection against LPS-induced sepsis in C57/BL6 mouse model assessed as reduction in demarcation between white and red pulp at 20 mg/kg, po preincubated with compound followed by LPS stimulation for 1 hr by H and E staining based analysis; format: functional, organism-based; outline: as §1

COc1cc2nccc(Oc3ccc(NC(=O)c4cn(-c5ccccc5)c5ccccc5c4=O)cc3)c2cc1OC
active: inhibition (THP-1) Dose-Dependent Effect | Activity (Mus musculus [1]) | Activity (Mus musculus [2]) | Activity (Mus musculus [3]) | Activity (Mus musculus [4])
